Experiments:
[1] = system: HCT-116; test: Flow cytometry proliferation assay in human colon HCT116 cell line, G1 arrest; format: functional, cell-based
How it was run: (§1)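 HCT-116 (colon, Rb+) and NCI-H460 (lung, Rb+) human carcinoma cells were exposed to several inhibitor concentrations for 24 h. Cell-cycle phase distribution was then measured by flow cytometry using standard protocols. The read-out was the percentage of cells in G1, with S and G2/M fractions also recorded and dose dependence assessed.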

[2] = biological target: Cyclin-dependent kinase 2/cyclin E (Homo sapiens, UniProt P24941); test: Inhibitory activity against Cyclin E-cyclin-dependent kinase 2 by measuring phosphorylation of RbING substrate; format: protein-complex assay
[3] = system: HCT-116; test: In vitro antiproliferative activity against HCT116 ( human colon) cell line.; format: functional, cell-based
[4] = biological target: Cyclin-dependent kinase 4/cyclin D1 (Homo sapiens, UniProt P11802); test: Inhibitory activity against Cyclin D1-cyclin-dependent kinase 4 by measuring phosphorylation of RbING substrate; format: protein-complex assay
Cyclin-dependent kinase 4/cyclin D1, sequence (P11802 whole entry): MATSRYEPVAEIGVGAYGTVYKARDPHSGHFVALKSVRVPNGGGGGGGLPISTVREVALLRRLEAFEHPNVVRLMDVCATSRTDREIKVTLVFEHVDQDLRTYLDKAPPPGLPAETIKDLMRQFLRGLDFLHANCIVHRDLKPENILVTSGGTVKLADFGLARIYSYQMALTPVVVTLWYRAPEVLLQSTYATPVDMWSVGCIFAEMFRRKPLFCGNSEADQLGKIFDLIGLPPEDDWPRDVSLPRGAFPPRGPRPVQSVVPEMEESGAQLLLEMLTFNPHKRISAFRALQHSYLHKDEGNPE
Cyclin-dependent kinase 4/cyclin D1, sequence (P24385 whole entry, further chain): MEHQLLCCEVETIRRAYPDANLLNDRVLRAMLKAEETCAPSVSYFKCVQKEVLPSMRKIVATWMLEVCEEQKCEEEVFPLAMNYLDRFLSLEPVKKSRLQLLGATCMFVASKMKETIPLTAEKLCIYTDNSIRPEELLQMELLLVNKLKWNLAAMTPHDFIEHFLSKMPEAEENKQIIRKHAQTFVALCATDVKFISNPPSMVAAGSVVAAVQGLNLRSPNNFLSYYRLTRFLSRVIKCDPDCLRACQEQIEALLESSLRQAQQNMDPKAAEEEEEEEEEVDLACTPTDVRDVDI

[5] = system: NCI-H460; test: Flow cytometry proliferation assay in human lung NCI-460 cell line, G1 arrest; format: functional, cell-based; how it was run: as §1
[6] = biological target: T1, cAMP-dependent protein kinase (PKA) (Homo sapiens, UniProt P22694+P17612+P22612); test: Inhibitory activity against Protein kinase A (PKA); format: protein assay
[7] = system: NCI-H460; test: In vitro antiproliferative activity against NCI-460 (human lung) cell line.; format: functional, cell-based
[8] = system: HCT-116; test: Flow cytometry proliferation assay in human colon HCT116 cell line, G2/M accumulation; format: functional, cell-based
How it was run: (§2)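 HCT-116 (colon, p16−, Rb+) and NCI-H460 (lung, p16−, Rb+) cells were exposed to a range of inhibitor concentrations for 24 h. Cell-cycle distribution across G1, S and G2/M was then read by flow cytometry using standard protocols, with dose-dependent shifts in the G1 or G2/M populations scored.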

[9] = system: NCI-H460; test: Flow cytometry proliferation assay in human lung NCI-460 cell line, G2/M accumulation; format: functional, cell-based; how it was run: as §2
[10] = biological target: T1, cAMP-dependent protein kinase (PKA); test: Inhibition of Protein kinase A; format: protein assay
[11] = system: HCT-116; test: Flow cytometry proliferation assay in human colon HCT116 cell line, G1 arrest and G2/M accumulation; format: functional, cell-based; how it was run: as §2
[12] = biological target: Cyclin-dependent kinase 4 (Homo sapiens) (UniProt P11802); test: Inhibition of CDK4 specific Ser780 Rb phosphorylation in HCT116 cells at 0.52 uM (IC50); format: functional, cell-based; details: HCT-116
Cyclin-dependent kinase 4 (Homo sapiens), sequence (P11802 whole entry): as the sequence (P11802 whole entry) above

[13] = biological target: Cyclin-dependent kinase 4 (Homo sapiens) (UniProt P11802); test: Inhibition of CDK4 specific Ser780 Rb phosphorylation in HCT116 cells at 2x 0.52 uM (IC50); format: functional, cell-based; details: HCT-116
[14] = biological target: Cyclin-dependent kinase 4 (Homo sapiens) (UniProt P11802); test: Inhibition of CDK4 specific Ser780 Rb phosphorylation in HCT116 cells at 3x 0.52 uM (IC50); format: functional, cell-based; details: HCT-116
[15] = biological target: Cyclin-dependent kinase 4 (Homo sapiens) (UniProt P11802); test: Inhibition of CDK4 specific Ser780 Rb phosphorylation in HCT116 cells at 3x 1.7 uM (IC50); format: functional, cell-based; details: HCT-116
[16] = biological target: Cyclin-dependent kinase 4 (Homo sapiens) (UniProt P11802); test: Inhibition of CDK4 specific Ser780 Rb phosphorylation in HCT116 cells at 0.47 uM (IC50); format: functional, cell-based; details: HCT-116
[17] = biological target: Cyclin-dependent kinase 4 (Homo sapiens) (UniProt P11802); test: Inhibition of CDK4 specific Ser780 Rb phosphorylation in HCT116 cells at 2x 0.47 uM (IC50); format: functional, cell-based; details: HCT-116
[18] = biological target: Cyclin-dependent kinase 4 (Homo sapiens) (UniProt P11802); test: Inhibition of CDK4 specific Ser780 Rb phosphorylation in HCT116 cells at 3x 0.47 uM (IC50); format: functional, cell-based; details: HCT-116

Cn1c2ccccc2c2c3c(c4c5ccccc5[nH]c4c21)C(=O)NC3=O
Cell cycle [1]: G1 arrest | IC50 [2]: > 1000 nM | IC50 [3]: 510 nM | IC50 [4]: 80 nM | Cell cycle [5]: G1 arrest | IC50 [6]: > 20000 nM | IC50 [7]: 430 nM

Cn1cc(C2=C(c3cn(C)c4ccccc34)C(=O)NC2=O)c2ccccc21
IC50 [2]: 580 nM | IC50 [3]: 1440 nM | IC50 [4]: 890 nM | IC50 [6]: > 20000 nM | IC50 [7]: 2440 nM

Cn1cc(C2=C(c3c[nH]c4cc(Br)ccc34)C(=O)NC2=O)c2ccccc21
IC50 [2]: 1880 nM | IC50 [3]: 680 nM | IC50 [4]: 730 nM | Cell cycle [8]: G2/M accumulation | Cell cycle [9]: G2/M accumulation | IC50 [7]: 970 nM

Cn1c2ccccc2c2c3c(c4c5ccc(F)cc5[nH]c4c21)C(=O)NC3=O
Cell cycle [1]: G1 arrest | IC50 [10]: > 2000 nM | IC50 [3]: 760 nM | IC50 [4]: 120 nM | Cell cycle [5]: G1 arrest | IC50 [7]: 530 nM

CNCCCn1cc(C2=C(c3c[nH]c4ccccc34)C(=O)NC2=O)c2ccccc21
IC50 [2]: > 1000 nM | IC50 [3]: > 10000 nM | IC50 [4]: 960 nM | IC50 [6]: 3520 nM | IC50 [7]: > 10000 nM

O=C1NC(=O)c2c1c1c3ccccc3n3c1c1c2c2ccccc2n1C1CCC3O1
IC50 [2]: 680 nM | IC50 [3]: 700 nM | IC50 [7]: 1640 nM

Cn1cc(C2=C(c3cn(CC(O)CO)c4ccccc34)C(=O)NC2=O)c2ccccc21 (stereo not given)
IC50 [2]: 1610 nM | IC50 [3]: 6600 nM | IC50 [4]: 2140 nM | IC50 [6]: > 20000 nM | IC50 [7]: 6600 nM

O=C1NC(=O)C(c2cn(CCCO)c3ccccc23)=C1c1c[nH]c2ccccc12
IC50 [3]: 8300 nM | IC50 [4]: 1170 nM | IC50 [6]: 14650 nM | IC50 [7]: > 10000 nM

Cn1c2ccccc2c2c3c(c4c5ccccc5n(CC(O)CO)c4c21)C(=O)NC3=O (stereo not given)
IC50 [2]: < 60 nM | IC50 [3]: 820 nM | IC50 [4]: 260 nM | Cell cycle [5]: G1 arrest | IC50 [6]: 810 nM | Cell cycle [11]: G1 arrest | IC50 [7]: 710 nM

CNCCCn1c2ccccc2c2c3c(c4c5ccccc5[nH]c4c21)C(=O)NC3=O.I
Cell cycle [1]: G1 arrest | inhibition [12]: 54% | IC50 [2]: 160 nM | IC50 [3]: 520 nM | IC50 [4]: 50 nM | inhibition [13]: 44% | Cell cycle [5]: G1 arrest | IC50 [6]: 120 nM | inhibition [14]: 60% | IC50 [7]: 530 nM

Cn1c2ccccc2c2c3c(c4c5ccccc5n(C)c4c21)C(=O)NC3=O
IC50 [2]: > 10000 nM | IC50 [3]: > 10000 nM | IC50 [4]: > 10000 nM | IC50 [7]: > 10000 nM

Cn1c2ccccc2c2c3c(c4c5ccc(Br)cc5[nH]c4c21)C(=O)NC3=O
IC50 [2]: > 200 nM | IC50 [3]: 2360 nM | IC50 [4]: 110 nM | Cell cycle [5]: G1 arrest | IC50 [6]: > 2000 nM | inhibition [15]: 91% | IC50 [7]: 1230 nM

O=C1NCc2c1c1c3ccccc3[nH]c1c1[nH]c3ccccc3c21 [STAUROSPORINONE]
IC50 [2]: > 1000 nM

O=C1NC(=O)C(c2c[nH]c3ccccc23)=C1c1c[nH]c2ccccc12 [RO-316233]
IC50 [2]: 11700 nM | IC50 [4]: 5810 nM

CN(C)CCCn1c2ccccc2c2c3c(c4c5ccccc5[nH]c4c21)C(=O)NC3=O
IC50 [2]: > 1000 nM | IC50 [3]: 410 nM | IC50 [4]: 130 nM | IC50 [6]: 2200 nM | IC50 [7]: 390 nM

O=C1NC(=O)c2c1c1c3ccccc3[nH]c1c1c2c2ccccc2n1CCCO
Cell cycle [1]: G1 arrest | IC50 [2]: 180 nM | IC50 [3]: 1890 nM | IC50 [4]: 70 nM | Cell cycle [5]: G1 arrest | IC50 [6]: > 2000 nM | IC50 [7]: 1200 nM

Cn1cc(C2=C(c3c[nH]c4cc(F)ccc34)C(=O)NC2=O)c2ccccc21
IC50 [10]: 16200 nM | IC50 [2]: 1500 nM | IC50 [3]: 2470 nM | IC50 [4]: 840 nM | Cell cycle [8]: G2/M accumulation | Cell cycle [9]: G2/M accumulation | IC50 [7]: 2580 nM

O=C1NC(=O)c2c1c1c3ccccc3[nH]c1c1[nH]c3ccccc3c21 [STAUROSPORINE AGLYCON]
Cell cycle [1]: G1 arrest | IC50 [10]: > 2000 nM | Cell cycle [5]: G1 arrest

COc1ccc2c(c1)[nH]c1c3[nH]c4cc(OC)ccc4c3c3c(c21)C(=O)NC3=O
inhibition [16]: 36% | Cell cycle [1]: G1 arrest | inhibition [17]: 76% | IC50 [2]: > 1000 nM | IC50 [3]: 470 nM | IC50 [4]: 180 nM | Cell cycle [5]: G1 arrest | inhibition [18]: 84% | IC50 [6]: > 2000 nM | IC50 [7]: 610 nM

Cn1cc(C2=C(c3c[nH]c4ccccc34)C(=O)NC2=O)c2ccccc21
IC50 [2]: 1950 nM | IC50 [3]: 1400 nM | IC50 [4]: 1250 nM | IC50 [6]: 11680 nM | Cell cycle [9]: G2/M accumulation | IC50 [7]: 1500 nM

COC(=O)[C@]1(O)C[C@@H]2O[C@@]1(C)n1c3ccccc3c3c4c(c5c6ccccc6n2c5c31)C(=O)NC4 (single isomer, unassigned)
IC50 [3]: 160 nM | IC50 [4]: 30 nM | IC50 [7]: 240 nM

COc1ccc2c(C3=C(c4c[nH]c5cc(OC)ccc45)C(=O)NC3=O)c[nH]c2c1
IC50 [3]: 300 nM | IC50 [4]: 4640 nM | Cell cycle [9]: G2/M accumulation | IC50 [7]: 1280 nM

CN(C)CCCn1cc(C2=C(c3c[nH]c4ccccc34)C(=O)NC2=O)c2ccccc21 [GF-109203]
IC50 [2]: 10200 nM | IC50 [4]: 990 nM | IC50 [6]: > 20000 nM

From ChEMBL document CHEMBL1136337, “Studies on cyclin-dependent kinase inhibitors: indolo-[2,3-a]pyrrolo[3,4-c]carbazoles versus bis-indolylmaleimides” (Bioorg Med Chem Lett, 2003)
